This passage reports MIC results from ChEMBL document CHEMBL4130618, “Paralithocins, Antimicrobial Peptides with Unusual Disulfide Connectivity from the Red King Crab, Paralithodes camtschaticus” (2018).

Values after ≈ are worked out from the molar mass of the structure shown.

Holding throughout (format): functional
The subject of test [1] is Pseudomonas aeruginosa. Kind of test: Antibacterial activity against Pseudomonas aeruginosa […] measured after 24 hrs. A digest of the protocol:
(§1)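 Purified native peptide in 2-fold serial dilutions in double-distilled water (1.6–100 μM). 50 μL was mixed with an equal volume of actively growing bacteria (5 × 10^3 cells/well) in Mueller Hinton broth and incubated 24 h at 37 °C. Growth was followed by OD. MIC is the lowest concentration giving OD <50% of the water growth control, read at control OD ≈0.3.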

For test [2], the system named is Escherichia coli. Description: Antibacterial activity against Escherichia coli ATCC 25922 measured after 24 hrs. The note with it: ATCC 25922, 24 h. An outline of the steps: as §1
The test system of test [3] is Vibrio anguillarum. Kind of test: Antibacterial activity against Listonella anguillarum AL104 measured after 72 hrs. The note with it: AL104, 72 h. A digest of the protocol: (§2)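 Marine strains were grown in Mueller Hinton broth. Peptide in 2-fold dilutions in double-distilled water (1.6–100 μM, up to 200 μM for selected marine strains), 50 μL plus an equal volume of growing bacteria at 5 × 10^3 cells/well, 72 h at 12 °C. OD was monitored. MIC is the lowest concentration giving OD <50% of the water growth control.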

The test system of test [4] is Corynebacterium glutamicum. Description: Antibacterial activity against Corynebacterium glutamicum ATCC 13032 measured after 24 hrs. Particulars: ATCC 13032, 24 h. An outline of the steps: as §1
Test [5] concerns Carnobacterium funditum. Kind of test: Antibacterial activity against Carnobacterium funditum CCUG 34644 measured after 72 hrs. The note with it: CCUG 34644, 72 h. An outline of the steps: (§3)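 Carnobacteria were grown in modified tryptic soy broth with 5% glucose and 2% NaCl. 2-fold peptide dilutions in double-distilled water (1.6–100 μM, up to 200 μM for selected marine strains), 50 μL mixed 1:1 with growing cells (5 × 10^3/well), incubated 72 h at 12 °C. MIC is the lowest concentration with OD below 50% of the water growth control.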

Test [6] deals with Yersinia ruckeri. Kind of test: Antibacterial activity against Yersinia ruckeri CCUG 14190 measured after 72 hrs. The note with it: CCUG 14190, 72 h. A digest of the protocol: as §2
For test [7], the system named is Carnobacterium maltaromaticum. Kind of test: Antibacterial activity against Carnobacterium maltaromaticum CCUG 34645 measured after 72 hrs. The note with it: CCUG 34645, 72 h. An outline of the steps:
as §3

For test [8], the system named is Staphylococcus aureus. Description: Antibacterial activity against Staphylococcus aureus ATCC 9144 measured after 24 hrs. The note with it: ATCC 9144, 24 h. An outline of the steps: as §1
Test [9] relates to Carnobacterium divergens. Kind of test: Antibacterial activity against Carnobacterium divergens measured after 72 hrs. An outline of the steps: as §3
For test [10], the system named is Aeromonas salmonicida. Kind of test: Antibacterial activity against Aeromonas salmonicida AL2020 measured after 72 hrs. Particulars: AL2020, 72 h. A digest of the protocol: as §2
The test system of test [11] is Carnobacterium mobile. Description: Antibacterial activity against Carnobacterium mobile measured after 72 hrs. An outline of the steps: as §3

Consider `CC[C@H](C)[C@@H]1NC(=O)[C@H](CO)NC(=O)[C@H](CO)NC(=O)[C@@H](NC(=O)[C@H](CO)NC(=O)[C@@H]2CCCN2C(=O)[C@H](CCC(N)=O)NC(=O)[C@H](CCC(N)=O)NC(=O)[C@@H](N)Cc2c[nH]c3ccccc23)CSSC[C@@H](C(=O)N[C@@H](CCCNC(=N)N)C(=O)N[C@@H](CCCNC(=N)N)C(=O)NCC(=O)N2CCC[C@H]2C(=O)N[C@H](C(=O)N[C@@H](Cc2ccc(O)cc2)C(=O)O)[C@@H](C)CC)NC(=O)[C@H](CO)NC(=O)[C@H](C)NC(=O)[C@@H]2CSSC[C@H]3NC(=O)[C@H](C)NC(=O)[C@H](CO)NC(=O)[C@H](CCCCN)NC(=O)CNC(=O)[C@@H]4CSSC[C@H](NC(=O)[C@H](CCCNC(=N)N)NC(=O)CNC(=O)[C@H](CO)NC(=O)[C@H](Cc5ccc(O)cc5)NC(=O)[C@H](CO)NC(=O)[C@H]([C@@H](C)CC)NC3=O)C(=O)NCC(=O)N[C@@H](CSSC[C@H](NC1=O)C(=O)N[C@@H](CC(=O)O)C(=O)N[C@@H](Cc1ccc(O)cc1)C(=O)N[C@@H](CO)C(=O)N4)C(=O)N2`, for which the MIC (commonly the least concentration at which growth counts as inhibited) in test [1] is over 100 µM; in test [2], over 100 µM; in test [3] it was over 100 µM; in test [4], 50 µM (≈ 204 µg/mL); in test [5] it was 200 µM (≈ 816 µg/mL); in [6], over 100 µM. Also, the MIC is 200 µM (≈ 816 µg/mL) in [7]; over 100 µM in test [8]; 200 µM (≈ 816 µg/mL) in test [9]; 200 µM (≈ 816 µg/mL) in [10]; 100 µM (≈ 408 µg/mL) in test [11].
As to H-SWLSKTAKKLENSAKKRISEGIAIAIQGGPR-OH, the MIC in test [1] came out at 1.6 µM; in [2], 1.6 µM; in [3], 1.6 µM; in test [4], 1.6 µM; in [5], 25 µM; in test [6], 0.8 µM. Also, the MIC came to 50 µM in test [7]; 100 µM in test [8]; 25 µM in test [9]; 3.1 µM in test [10]; 6.3 µM in [11].
